In general, inhibition refers to the change of the read-out against control, counted positive when it falls.

The source of these data is PubChem BioAssay AID688 (PCMD, 2007).

About 250 (0.93%) of roughly 27,000 compounds were called active.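 How the source made its calls: active means mutant luminescence inhibited past about 50% while wild type luminescence and mutant growth stay under set limits (limit read from the data); inconclusive means mutant versus wild type luminescence inhibition gap past a set limit; inactive means the rest.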 Shown is part of a subset that was picked to be rich in actives.

The experiment is described as follows: mutant yeast GCN4 reporter luminescence inhibitors – S. cerevisiae, eIF2B-epsilon R284H, Beta-Glo luminescence, primary screen (AID 688). Particulars: GCN4-lacZ luminescence; growth inhibition: measured here: mutant yeast growth, toxicity, concentration not given here; inhibition: stronger effect = higher value, screened at 25 µM (by protocol). The method in brief: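 Assay system: yeast eIF2B-epsilon R284H mutant carrying GCN4–beta-galactosidase fusion / Buffer or medium: YPD / Incubation: 16 h growth with compound at 30 °C, 90 min Beta-Glo step / Detection: Beta-Glo luminescence after Z-buffer lysis, growth by 595 nm absorbance / Read-out: % inhibition of reporter signal and growth versus controls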
In the case of `Cc1cccc2c(=O)n3c(nc12)CCCCC3`, the growth inhibition was 25.8% and the inhibition is 13.2% (inactive).
With `Cc1[nH][nH]c(=O)c1N=Nc1ccccc1`, the growth inhibition was 8.33% and the inhibition was 28.6% (inactive).
Turning to `CCN(CC(=O)Nc1ccccc1OC)C(=O)Cn1cnc2ccccc2c1=O`, the growth inhibition was -14.3% and the inhibition was 6.69% (inactive).
As for `CCCCCCNCCn1cnc2c(N)ncnc21`, the inhibition is 37.2% (inactive).
For the molecule `CCSC1(SCC)N=C(N)C2(C#N)C(c3ccccc3)NC(C)=CC12C#N` (centres undefined), the growth inhibition was -8.11% and the inhibition is -35% (inactive).
As for `Cn1c(Cc2cccc3ccccc23)nnc1SCC(=O)N1CCN(c2cccc(Cl)c2)CC1`, the growth inhibition was 2.78% and the inhibition was 15.8% (inactive).
`C=CCNC(=O)c1cc2nc(C3CC3)cc(C(F)F)n2n1`: the inhibition was 12.7% (inactive).
On to `COc1ccc(C2N=C(N)N=C(N)N2c2ccccc2)cc1OC` (centres undefined), for which the growth inhibition is -25% and the inhibition was -6.05% (inactive).
For `CC(=O)NC1=NN(C(C)=O)C(C)(c2ccc(Cl)s2)S1` (centres undefined), the growth inhibition was determined as 6.67% and the inhibition was 44.3% (inactive).
For the molecule `CCOC(=O)c1c(N)sc(C(C)=O)c1C`, the growth inhibition is 19.1% and the inhibition is 2.16% (inactive).
As to `CC(C)n1c(-c2cccs2)nc2ccccc21`, the growth inhibition came to 14.7% and the inhibition was 15% (inactive).
For `CCN(CC)CCNC(=O)CCCCCn1c(=O)[nH]c2cc(C(=O)OC)ccc2c1=O`, the growth inhibition was 3.33% and the inhibition was 12.9% (inactive).
As for `C[C@H](NC(=O)OC(C)(C)C)c1nnc(SCC(N)=O)o1`, the growth inhibition is 7.41% and the inhibition is 12.5% (inactive).
For `CCOC(=O)c1sc(C)c2c1NC(C)(c1cccc3ccccc13)NC2=O` (centres undefined), in that order: 2.7% and -8.97% (inactive).
In the case of `COc1ccc(CNCCCO)cc1OC`, the growth inhibition was 8.33% and the inhibition was -1.06% (inactive).
With `O=C(CSc1nnc(-c2cnccn2)n1Cc1ccco1)c1ccc(Cl)c(Cl)c1`, the growth inhibition was determined as -22.6% and the inhibition is 4.49% (inactive).
The corresponding values for `CCCc1nc(-c2ccccc2O)n(-c2ccccc2)n1` are 25.8% and 52.9% (active).
`COc1ccc(-c2nnc(SCC(=O)c3ccc4c(c3)OCCO4)o2)cc1`: the growth inhibition is -27.1% and the inhibition was 9.99% (inactive).
For `CCn1nnc(NC(=O)c2cc(Cl)c(OC)c(Cl)c2)n1`, in that order: 18.5% and 17.4% (inactive).
The corresponding values for `Cc1ccc(S(=O)(=O)NCC(C)NS(C)(=O)=O)cc1` (centres undefined) are 1.47% and -24.4% (inactive).
In the case of `CCOc1ccc(C(=O)NC(C(=O)NCc2ccccn2)C(C)C)cc1` (centres undefined), the growth inhibition was -4.76% and the inhibition was -9.95% (inactive).
With `CN(C(=O)COc1ccccc1)c1nnc(-c2ccncc2)s1`, the inhibition was 10.2% (inactive).
Consider `COc1ccc(C2C(C(C)=O)=C(O)C(=O)N2Cc2cccnc2)cc1` (centres undefined), for which the inhibition was -0.66% (inactive).
On to `CC(=O)NC(C)(C)C1CC=C(C)/C(=N\O)C1` (centres undefined), for which the growth inhibition was -23.8% and the inhibition was -13.5% (inactive).
In the case of `CCC(=O)N(Cc1cc2cc(OC)ccc2[nH]c1=O)c1ccccc1C`, the growth inhibition turned out to be 3.45% and the inhibition was 5.99% (inactive).
For the molecule `CC(=O)OCc1cc2cc(C)ccc2[nH]c1=O`, the growth inhibition came to -2.5% and the inhibition is -23.7% (inactive).
With `Cc1ccc(C2(C(F)(F)F)N=C3Sc4cc(C)cc(C)c4N3C(=O)N2)cc1` (centres undefined), the growth inhibition was -4.76% and the inhibition was 31.4% (inactive).
Turning to `CCOc1ccccc1N=C1NC(=O)CS1`, the inhibition is -14.3% (inactive).
Regarding `CCCCOc1ccc(NC(=O)CSCC(=O)OCC)cc1`, the inhibition was 25% (inactive).
Regarding `CCOC(=O)c1cnc(SCC(=O)NCc2ccco2)nc1N`, the growth inhibition amounted to 5.17% and the inhibition was -10.3% (inactive).
`Cc1cc(C)n(C(=O)CCNC(=O)c2ccccc2Cl)n1`: the inhibition is -0.54% (inactive).
Consider `O=C(Nc1cccnc1)c1noc2c1CCCCC2`, for which the growth inhibition is 3.45% and the inhibition is 69% (active).
Turning to `CCNc1nc(N)nc(Oc2ccc(OCC)nn2)n1`, the growth inhibition is -12.5% and the inhibition is 31.6% (inactive).
Regarding `Cc1cccc(C)c1NC(=O)CCCSc1nnc(-c2ccco2)n1-c1ccccc1`, the growth inhibition was 11.5% and the inhibition is -14.1% (inactive).
For `Cc1ccc(N2C(=O)CC(Sc3ncn[nH]3)C2=O)cc1` (centres undefined), the growth inhibition was determined as 23.8% and the inhibition is -7.91% (inactive).
Consider `N#CCSc1nc2c(c(=O)n1Cc1ccccc1)C1(CCCC1)Cc1ccccc1-2`, for which the inhibition was 9.23% (inactive).
In the case of `CC(=O)Nc1ccc(S(=O)(=O)N2CCN(C3CCCCCCC3)CC2)cc1`, the growth inhibition came to 9.09% and the inhibition was -9.55% (inactive).
On to `O=C1c2ccncc2C(=O)N1C1CCCCC1`, for which the growth inhibition was 8.93% and the inhibition was 68.7% (active).
As for `c1ccc(-n2ncc3c2ncn2c(C4CCCCC4)nnc32)cc1`, the inhibition is 16.1% (inactive).
`CC1(C)CC(=O)C=C(NCCN2CCNCC2)C1`: the growth inhibition was 9.46% and the inhibition is 32.9% (inactive).
The corresponding values for `COc1ccc(-n2c(SCC(=O)Nc3ccc4c(c3)OCO4)nnc2C(C)N2CCCCC2)cc1` (centres undefined) are -17.2% and 32% (inactive).
Consider `COc1ccc(C(C#N)N2N=C(C)CC2(C)C)cc1` (centres undefined), for which the growth inhibition is 4.76% and the inhibition was -5.47% (inactive).
In the case of `COC(=O)C1=C(C)Nc2ncnn2C1c1cccnc1` (centres undefined), the growth inhibition is 10% and the inhibition was 1.7% (inactive).
Take `CNC(=S)N1N=C(c2ccccc2)CC1c1ccc(Br)cc1` (centres undefined): the growth inhibition is -12.5% and the inhibition was 17.7% (inactive).
Take `O=C(NC(C(=O)NCCN1CCOCC1)C12CC3CC(CC(C3)C1)C2)C1CCCCC1` (centres undefined): the growth inhibition is 28.1% and the inhibition is 15.3% (inactive).
`O=C(CCCn1c(=O)oc2ccccc21)Nc1cccnc1`: the growth inhibition stood at -21.7% and the inhibition was 22.3% (inactive).
With `Cc1nc(NC(=O)CN(C)S(=O)(=O)c2ccc(Cl)cc2)sc1C`, the growth inhibition was 5% and the inhibition was -24.3% (inactive).
Consider `O=C(NCc1ccccn1)c1cc(-c2ccccc2Cl)on1`, for which the growth inhibition was determined as 9.09% and the inhibition was 8.32% (inactive).
`COc1ccc(CNC(=O)CCn2cccc2)cc1`: the growth inhibition is 33.3% and the inhibition is 18.8% (inactive).
With `Cc1ccnc(NC(=O)c2ccc(NC(=O)c3ccco3)cc2)c1`, the growth inhibition is -8.33% and the inhibition was 8.24% (inactive).
Regarding `CCC(C(=O)NC1CCCC1)N(C(=O)c1snc(C(N)=O)c1N)c1ccc2c(c1)OCCO2` (centres undefined), the growth inhibition is -13.6% and the inhibition is 52.4% (active).
As to `Cc1nn(C(C)CC(=O)O)c(C)c1C` (centres undefined), the inhibition was 18.6% (inactive).
`CCCC(=O)N(CCc1ccccc1)Cc1nc2ccccc2c(=O)[nH]1`: the growth inhibition is 19% and the inhibition is -3.55% (inactive).
As to `COCC(=O)Nc1ccc(Br)cc1`, the growth inhibition came to -9.52% and the inhibition is -24.5% (inactive).
For `CCCNC(=O)N1CCN(C(=O)NCCC)CC1`, the growth inhibition turned out to be 5.13% and the inhibition was 3.89% (inactive).
The corresponding values for `CCn1c(=O)cc(O)c2ccccc21` are 11.1% and 2.94% (inactive).
For `Cc1cc(-n2nc(C)cc2C)n2nc(C)c(-c3ccccc3)c2n1`, in that order: -28.6% and -42.8% (inactive).
